According to ChEMBL document CHEMBL3045447, “Isolation and structural elucidation of eight new related analogues of the mycotoxin (-)-botryodiplodin from Penicillium coalescens” (2007):

Key:
Assay type in all cases: functional
[1] = tested on: Phytophthora citrophthora; experiment: Antifungal activity against Phytophthora citrophthora CECT 2353 at 0.2 mg/disk after 72 hr by paper disk agar diffusion assay
In short: (§1)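 Paper disk–agar diffusion, triplicate. Fungus grown on PDA 7 days at 28 °C. Conidia suspended at ca. 10^6/mL in 0.05% Tween 80. 1 mL seeded into 15 mL PDA. After solidification, four 0.5 cm paper disks loaded with test product. Inhibition zone (mm) read at 72 h. Solvent-only disks as negative control; benomyl disks, dose set per species, as positive control.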

Verticillium dahliae [2] = experiment: Antifungal activity against Verticillium dahliae CCM 269 at 0.2 mg/disk after 72 hr by paper disk-agar diffusion assay; in short: as §1
Staphylococcus aureus = experiment: Antibacterial activity against Staphylococcus aureus CECT 86 at 0.2 mg/disk after 24 hr by paper disk agar diffusion assay
In short: (§2)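 Paper disk–agar diffusion, triplicate. Each bacterium grown 24 h in Nutrient Broth at 28 °C or 37 °C, per organism. 1 mL suspension inoculated into a plate, then 15 mL Plate Count Agar added. Five loaded disks placed after solidification. Plates incubated 24 h dark at 28 or 37 °C. Halo measured. Solvent-only disks as negative control; tetracycline chlorhydrate as positive control.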

Ceratitis capitata = experiment: Insecticidal activity against Ceratitis capitata 2 to 3 days old adult male flies assessed as insect mortality measured after 10 days post compound application
In short: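 Topical dose in 1 µL acetone applied by micropipet to the ventral abdomen of ice-anaesthetised 2–3-day-old adults, five males plus five females per group. Controls got acetone alone. Flies kept in a netted box with diet and water ad libitum. Mortality scored every 24 h for 10 days, in triplicate. LD50 from probit of mortality vs log dose.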

Oncopeltus fasciatus = experiment: Insecticidal activity against Oncopeltus fasciatus fourth-instar larvae assessed as insect mortality measured after 72 hr post compound application
In short: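 Treated nymphs confined in a 9 cm Petri dish with food and water ad libitum. Acetone-only controls run in parallel. Acute toxicity scored as dead insects after 72 h, in triplicate. LD50 (µg/nymph) from linear regression of probit mortality on log dose.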

[3] = tested on: Pectobacterium carotovorum; experiment: Antibacterial activity against Pectobacterium carotovorum CECT 225 at 0.2 mg/disk […] by paper disk-agar diffusion assay
Escherichia coli = experiment: Antibacterial activity against Escherichia coli CECT 405 at 0.2 mg/disk after 24 hr by paper disk agar diffusion assay; in short: as §2
Enterococcus faecalis = experiment: Antibacterial activity against Enterococcus faecalis CECT 481 at 0.2 mg/disk after 24 hr by paper disk agar diffusion assay; in short: as §2
Bacillus cereus = experiment: Antibacterial activity against Bacillus cereus CECT 148 at 0.2 mg/disk after 24 hr by paper disk agar diffusion assay; in short: as §2
Penicillium italicum = experiment: Antifungal activity against Penicillium italicum CECT 2294 at 0.2 ug/disk after 72 hr by paper disk-agar diffusion assay; settings: CECT 2294, 72 h, read-out: IZ; in short: as §1
Aspergillus parasiticus = experiment: Antifungal activity against Aspergillus parasiticus CECT 2681 at 1 ug/disk after 72 hr by paper disk agar diffusion assay; settings: CECT 2681, 72 h, read-out: IZ; in short: as §1
Trichoderma viride = experiment: Antifungal activity against Hypocrea rufa CECT 2423 at 1 ug/disk after 72 hr by paper disk agar diffusion assay; settings: CECT 2423, 72 h, read-out: IZ; in short: as §1
Trichothecium roseum = experiment: Antifungal activity against Trichothecium roseum CECT 2410 at 5 ug/disk after 72 hr by paper disk agar diffusion assay; settings: CECT 2410, 72 h, read-out: IZ; in short: as §1
[4] = tested on: Colletotrichum gloeosporioides; experiment: Antifungal activity against Colletotrichum gloeosporioides CECT 2859 at 0.5 ug/disk after 72 hr by paper disk-agar diffusion assay; settings: CECT 2859, 72 h, read-out: IZ; in short: as §1
[5] = tested on: Fusarium oxysporum f. sp. gladioli; experiment: Antifungal activity against Fusarium oxysporum f. sp. gladioli CCM 233 at 10 ug/disk after 72 hr by paper disk agar diffusion assay; settings: CCM 233, 72 h, read-out: IZ; in short: as §1
[6] = tested on: Fusarium oxysporum f. sp. niveum; experiment: Antifungal activity against Fusarium oxysporum f. sp. niveum CCM 259 at 5 ug/disk after 72 hr by paper disk-agar diffusion assay; settings: CCM 259, 72 h, read-out: IZ; in short: as §1
Fusarium culmorum = experiment: Antifungal activity against Fusarium culmorum CECT 2148 at 10 ug/disk after 72 hr by paper disk agar diffusion assay; settings: CECT 2148, 72 h, read-out: IZ; in short: as §1
[7] = tested on: Phytophthora citrophthora; experiment: Antifungal activity against Phytophthora citrophthora CECT 2353 at 1.5 ug/disk after 72 hr by paper disk agar diffusion assay; settings: CECT 2353, 72 h, read-out: IZ; in short: as §1
Verticillium dahliae [8] = experiment: Antifungal activity against Verticillium dahliae CCM 269 at 0.25 ug/disk after 72 hr by paper disk-agar diffusion assay; settings: CCM 269, 72 h, read-out: IZ; in short: as §1

For `CC(=O)[C@@H]1COC(O)[C@@H]1C` (single isomer, unassigned; (-)) [(-)-BOTRYODIPLODIN], the “inhibition zone (IZ)” value [1] was 8.21 mm, the “inhibition zone (IZ)” value (Verticillium dahliae [2]) was 17.31 mm and the “inhibition zone (IZ)” value (Staphylococcus aureus) was 13.53 mm. The LD50 (Ceratitis capitata) was 12.9 µg and the LD50 (Oncopeltus fasciatus) was 5.55 µg.
`C=C(C(C)=O)[C@@H](C)CO[C@@H]1OC[C@@H](C(C)=O)[C@H]1C` [(-)-2-EPI-BOTRYODIPLODINENONE] was tested, and the LD50 (Oncopeltus fasciatus) was greater than 15 µg.
`CC(=O)[C@@H]1CO[C@@H](O[C@@H]2OC[C@@H](C(C)=O)[C@H]2C)[C@@H]1C` [(-)-BOTRYODIPLODIN DIMER] gave an LD50 (Oncopeltus fasciatus) greater than 15 µg.
With `CN(C)[C@@H]1C(O)=C(C(N)=O)C(=O)[C@@]2(O)C(O)=C3C(=O)c4c(O)cccc4[C@@](C)(O)[C@H]3C[C@@H]12.Cl` [TETRACYCLINE HYDROCHLORIDE] the “inhibition zone (IZ)” value [3] was 34.67 mm, the “inhibition zone (IZ)” value (Escherichia coli) was 24 mm and the “inhibition zone (IZ)” value (Enterococcus faecalis) was 31.67 mm. For the same molecule, the “inhibition zone (IZ)” value (Staphylococcus aureus) was 16.67 mm and the “inhibition zone (IZ)” value (Bacillus cereus) was 18.33 mm.
Work on `CCCCNC(=O)n1c(NC(=O)OC)nc2ccccc21` [BENOMYL] yielded a zone of inhibition at 0.2 µg/disc (Penicillium italicum) of 16.7 mm, a zone of inhibition at 1 µg/disc (Aspergillus parasiticus) of 8.33 mm and a zone of inhibition at 1 µg/disc (Trichoderma viride) of 12.3 mm. For the same molecule, the zone of inhibition at 5 µg/disc (Trichothecium roseum) was 29.7 mm, the zone of inhibition at 0.5 µg/disc [4] was 26.7 mm and the zone of inhibition at 10 µg/disc [5] was 9.33 mm. It also gave a zone of inhibition at 5 µg/disc [6] of 17.3 mm, a zone of inhibition at 10 µg/disc (Fusarium culmorum) of 19 mm and a zone of inhibition at 1.5 µg/disc [7] of 17.1 mm. For the same molecule, the zone of inhibition at 0.25 µg/disc (Verticillium dahliae [8]) was 14.3 mm.
`CC(=O)O[C@@H]1OC[C@@H](C(C)=O)[C@H]1C` (relative stereo) [Botryodiplodin acetate] was tested, and the LD50 (Oncopeltus fasciatus) was 12.19 µg.
